# An excerpt weighted towards active compounds, which were near 4.7% of everything screened.
# MrgX1 ag = human MrgX1 receptor agonism, primary screen; MrgX1-HEK293 cells, Fluo-4 calcium fluorescence, agonist mode; stronger effect = higher value; B-score at 10 µM; 310,000 tested, 0.44% active; Q96LB2;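 active = calcium response B-score plate-corrected fluorescence ratio at least 3 library SD, with starting fluorescence B-score inside 5 SD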
# Target sequence (Q96LB2 whole entry, looked up): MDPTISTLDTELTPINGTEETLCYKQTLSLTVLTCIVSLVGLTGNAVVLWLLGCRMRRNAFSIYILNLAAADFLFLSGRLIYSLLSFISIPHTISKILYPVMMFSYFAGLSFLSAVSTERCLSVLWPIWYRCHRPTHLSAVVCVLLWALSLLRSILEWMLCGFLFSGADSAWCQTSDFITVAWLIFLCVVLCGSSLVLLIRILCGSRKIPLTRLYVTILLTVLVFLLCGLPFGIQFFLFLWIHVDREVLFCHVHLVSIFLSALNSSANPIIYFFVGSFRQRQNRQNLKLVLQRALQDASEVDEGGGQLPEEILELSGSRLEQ
#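 Material: MrgX1-expressing HEK293 cells; input: 15,000 cells per well; doses: test compound given as first of three sequential additions; schedule: overnight plating before 1 h dye loading; technique: Fluo-4 NW calcium-flux fluorescence, kinetic read; evaluation: baseline-normalised fluorescence change ratio, B-scored; control set: plate-wise positive and negative controls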
# MrgX1 antagonist = blocks BAM8-22 activation of human MrgX1 receptor; AID 588676; Q96LB2; 310,000 tested, 1.3% active; MRGX1-HEK293 calcium flux, Fluo-4, BAM8-22 antagonism; stronger effect = lower value; B-score at 10 µM;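 active = calcium-response B-score plate-corrected more than 3 library SD below zero, starting fluorescence within 5 deviations, no agonist response on first addition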;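 note: peak minus trough fluorescence over baseline after final BAM8-22 challenge near maximal dose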
# KCC2 mod = modulators of human KCC2 chloride dependent transport | Q9H2X9 | 190,000 tested, 2.2% active | B-score of Tl+ flux slope (higher = more flux/activation; lower = inhibition) at 10 µM | KCC2 cells, thallium flux FluoZin-2 fluorescence;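 active = thallium flux slope and its plate-corrected score both differing from the plate sample mean at a set confidence after two filtering rounds, in either direction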;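 note: slope of fluorescence scaled to starting intensity during 10 to 20 s after thallium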
# RGS4 inh = inhibitors of human RGS4; B-score at 10 µM; AID 463165; 310,000 tested, 0.45% active; HEK293 M3R/RGS4 inducible, Fluo-4 calcium flux; stronger effect = higher value; triggered by carbachol at its EC20; P49798;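 active = B-score, a plate-corrected calcium signal, over three deviations above library mean, with baseline fluorescence within five deviations of library mean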;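 note: RGS4 expression induced by doxycycline in cells with stable M3 receptor; B-score is computed from the integrated fluorescence ratio over baseline after carbachol; higher B-score means a larger calcium signal and so more RGS4 inhibition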
# Target sequence (P49798 whole entry, looked up): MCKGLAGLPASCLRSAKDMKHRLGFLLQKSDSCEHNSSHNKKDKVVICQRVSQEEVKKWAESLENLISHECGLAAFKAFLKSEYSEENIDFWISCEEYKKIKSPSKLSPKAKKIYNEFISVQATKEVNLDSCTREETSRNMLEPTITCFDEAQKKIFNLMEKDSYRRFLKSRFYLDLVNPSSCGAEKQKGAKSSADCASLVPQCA
# MrgX1 allo act = human MrgX1 positive allosteric modulation, primary screen; 310,000 tested, 0.63% active; Q96LB2; MrgX1-HEK293, Fluo-4 calcium flux, FDSS; stronger effect = higher value; B-score at 10 µM;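 active = plate-corrected calcium response at least 3 library SD above typical, normal starting fluorescence, not activating the receptor alone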;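 note: compound read alongside a low EC10 to EC30 dose of BAM8-22 agonist; peak minus trough fluorescence over baseline measured at the second addition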
# RGS4 pot = potentiators or activators of RGS4; HEK293 M3R/inducible RGS4, carbachol calcium flux Fluo4; stronger effect = lower value; B-score at 10 µM; 310,000 tested, 0.92% active;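 active = B-score of the integrated calcium signal more than 4 SD below the library mean, with starting fluorescence not abnormally high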;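 note: negative B-score means reduced calcium response which marks RGS4 activation or potentiation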
#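 Assay system: Inducible-RGS4 HEK293 cells carrying M3 receptor | Schedule: Compound preincubation 20 min at room temperature before agonist | Signal: Kinetic calcium fluorescence imaging with Fluo4-AM dye, 2 µM | Read-out basis: B score from integrated fluorescence ratio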
# MrgX1 ag reconf = reconfirmed activator of human MrgX1 receptor signaling | 600 tested, 78% active | AID 602412 | shares compounds with MrgX1 ag | MrgX1-HEK293, Fluo-4 calcium fluorescence, FDSS | activation, % at 10 µM;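 active = calcium signal rise, corrected for plate position, at least 3 library SD high, with starting brightness within 5 such deviations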
# HEK293 Ca flux = counter-screen for MrgX1 antagonists: effect in parental HEK293 cells | fluorescence ratio F(max-min)/F0 at 10 µM | 4,000 tested, 2% active | AID 624111 | Fluo-4 calcium fluorescence, FDSS | shares compounds with MrgX1 antagonist;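 active = duplicate-averaged calcium fluorescence ratio at least three times the standard deviation of buffer wells, a nonspecific response in parental cells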
# HEK293 Ca counter = counter-screen for MrgX1 allosteric activators: effect in parental HEK293 cells; parental HEK293 calcium flux, Fluo-4 fluorescence ratio; stronger effect = higher value; 4,000 tested, 0.4% active; shares compounds with MrgX1 antagonist; AID 624114; fluorescence ratio F(max-min)/F0 at 10 µM;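 active = calcium fluorescence ratio, averaged over duplicates, at least 3 SD of the buffer-well ratio, meaning a nonspecific response in receptor-free cells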;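 note: untransfected parental HEK293 lacking MrgX1 used as counterscreen for MrgX1 allosteric activators; fluorescence change taken during the second addition on a kinetic imager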
# HEK293 Ca cntr2 = MrgX1 activator counter-screen hit in parental HEK293 cells; shares compounds with MrgX1 antagonist; Fluo-4 calcium fluorescence (FDSS); stronger effect = higher value; fluorescence ratio F(max-min)/F0 at 10 µM; 4,000 tested, 8.7% active;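 active = calcium fluorescence ratio at least three times the spread of buffer wells, meaning a non-specific response in parental cells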
# A number is an active result; 0 = inactive; - = no result shown.
SMILES,MrgX1 ag,MrgX1 antagonist,KCC2 mod,RGS4 inh,MrgX1 allo act,RGS4 pot,MrgX1 ag reconf,HEK293 Ca flux,HEK293 Ca counter,HEK293 Ca cntr2
CCOC(=O)c1ccccc1-c1cn2cc(Cl)ccc2n1,30,0,0,0,0,0,152%,0,0,0
O=S1(=O)CCOCCN1Cc1ccc(Cl)cc1Cl,0,0,-,0,0,0,-,-,-,-
O=c1c2ccccc2sc2ccc(NCCCN3CCOCC3)cc12,34,0,-,0,0,0,324%,0,0,107
Cc1cccc(N=C2NC(=O)S/C2=C\c2ccco2)c1,0,0,0,0,0,0,-,-,-,-
CCOC(=O)Nc1ccc2c(c1)N(C(=O)N(CC)CC)c1ccccc1CC2,38,0,0,0,0,0,161%,0,0,47
CC(=O)Nc1sc(-c2ccccc2)nc1-c1ccccc1,0,0,0,0,0,0,-,-,-,-
CC(C)C1Nc2ccc(C(=O)NCCCN3CCOCC3)cc2NC1=O (centres undefined),0,0,-,0,0,0,-,-,-,-
N#CC1=C(N)Oc2cc(O)ccc2C1c1cccs1 (centres undefined),29,0,0,0,0,0,0,0,0,0
Cc1[nH]n(-c2ccccc2)c(=O)c1N=Nc1nccs1,66,0,25,0,0,0,261%,0,0,51
Cc1ccc(-c2nc3c(Cl)cc(Cl)cc3c(=O)n2O)cc1,105,0,-,0,0,0,482%,0,0,104
CC/C(Cc1ccccc1)=N\NC(=O)c1cc(C)oc1C,0,0,0,0,0,0,-,-,-,-
COc1cccc(CNC(=O)CCC2CCCN(c3cc(C)nc(N)n3)C2)c1 (centres undefined),30,0,0,0,0,0,0,0,0,0
Cc1cc(C)cc(N(C(=O)c2ccccn2)C(C(=O)NC2CCCCC2)c2ccncc2)c1 (centres undefined),-,-,-,0,-,0,-,-,-,-
CC1CCc2c(sc3ncnc(SC(C)C(=O)NCC4CCCO4)c23)C1 (centres undefined),0,0,-,0,0,0,-,-,-,-
CSC1=NSC2=NC(=O)/C(=C/c3coc4ccccc4c3=O)C(=N)N12,0,0,0,-,0,-,-,-,-,-
CCN(c1nc(N)c(C(=O)N=C(N)N)nc1Cl)C(C)C,36,0,-,0,0,0,233%,0,0,0
CN(Cc1cccs1)C(=O)CCCc1c[nH]c2ccccc12,27,0,0,0,0,0,161%,0,0,0
CCc1noc(C)c1C(=O)Nc1nc(-c2ccc(OC)c(OC)c2)cs1,0,0,-,0,0,0,-,-,-,-
COc1cc(S(=O)(=O)NCc2ccccc2)ccc1Br,0,0,0,0,0,0,-,-,-,-
COc1ccc(/C=C(\C#N)c2nc3ccccc3[nH]2)cc1O,-,-,-,0,-,0,-,-,-,-
CCOC(=O)C1=C(CN2CCC(C)CC2)NC(=O)NC1c1ccc(Cl)cc1 (centres undefined),39,0,-,0,0,0,195%,0,0,0
O=C(c1ccc2c(=O)n(-c3ccccc3)c(=S)[nH]c2c1)N1CCCCC1,0,0,0,0,0,0,-,-,-,-
CCC1c2ccc(C)n2CCN1C(=O)Nc1ccccc1C(=O)OC (centres undefined),29,0,0,0,0,0,0,0,0,0
CCCN1CCC(=O)N(CCO)CC1,0,0,-,0,0,0,-,-,-,-
O=C(CSc1nc2ccccc2c(=O)n1-c1ccc(OC(F)F)cc1)NCc1cccs1,0,0,0,0,0,0,-,-,-,-
SMILES,MrgX1 ag,MrgX1 antagonist,KCC2 mod,RGS4 inh,MrgX1 allo act,RGS4 pot,MrgX1 ag reconf,HEK293 Ca flux,HEK293 Ca counter,HEK293 Ca cntr2
Cc1cccc(NC(=O)CCN2C(=O)c3ccccc3S2(=O)=O)c1C,0,0,-,0,0,0,-,-,-,-
CC(C)(C)Cc1nnc(NC(=O)CCC2CCCCC2)s1,0,0,-,0,0,0,-,-,-,-
COc1ccc(NC(=S)N(CCN2CCOCC2)C2CCN(C(C)=O)CC2)cc1Cl,69,0,0,0,0,0,0,0,0,0
CN1CCc2c(sc3c2C(=O)NC(c2cccs2)N3)C1 (centres undefined),40,0,-,0,0,0,0,0,0,0
CC(C)CN1C(=O)C(=O)N(CC(=O)c2ccc[nH]2)C1=O,0,0,-,0,0,0,-,-,-,-
Cc1cc(=O)oc2ccc(OCC(=O)N3CCC(C)CC3)cc12,28,0,0,0,0,0,215%,0,0,0
CCOc1cc(/C=C2/SC(=O)N(CC(=O)N3CCc4ccccc4C3)C2=O)ccc1OCC(=O)O,0,0,0,0,0,0,-,-,-,-
Fc1ccc(-c2cc(C(F)(F)C(F)F)[nH]n2)cc1,41,0,0,0,0,0,212%,0,0,48
O=C(COC(=O)[C@H](Cc1ccccc1)NC(=O)c1cccs1)NC1CCCCC1,30,0,0,0,0,0,195%,0,0,46
COC(=O)C1=C(C)OC(N)=C(C#N)C1c1cc(OC)c(OCC(N)=O)cc1Cl (centres undefined),43,0,0,0,0,0,230%,0,0,56
O=C(CSc1ncnc2ccccc12)c1cccs1,29,0,0,0,0,0,0,0,0,0
Cc1ccc(-c2nc(S(=O)(=O)c3ccc(C)cc3)c(SCC(N)=O)o2)cc1,0,0,-,0,0,0,-,-,-,-
CCOc1ccc(N=C2NC(=O)S/C2=C\c2ccc(N(C)C)cc2)cc1,27,0,-,0,0,0,261%,0.25,0,59
CCN(C(=O)c1ccc(N2CC3CC(C2)c2cccc(=O)n2C3)c(NC(=O)c2ccncc2)c1)c1cccc(C)c1 (centres undefined),0,0,-,0,0,0,-,-,-,-
Cc1nnc(NC(=O)c2sc3nc(-c4cccs4)cc(C(F)(F)F)c3c2N)s1,31,0,0,0,0,0,299%,0.3,0,63

# Bioassay records (PubChem)
